This passage reports MIC results from ChEMBL document CHEMBL1136741, “Role of the glycopeptide framework in the antibacterial activity of hydrophobic derivatives of glycopeptide antibiotics” (2003).

Converted amounts (≈) assume the structure as drawn.

Test [1] has as its system Enterococcus faecium. Kind of test: Antibacterial activity against glycopeptide resistant Enterococcus faecium 569 strain. In kind it is functional. The method, boiled down:
(§1)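 MIC by broth microdilution in Mueller Hinton broth following NCCLS procedures. Compounds were dissolved in 10% DMSO in water, then diluted in broth. Final DMSO was 1.28% at 128 µg/mL antibiotic down to 0.0013% at 0.13 µg/mL. Repeat determinations were usually identical and always within 2-fold.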

The subject of test [2] is Enterococcus faecium. Description: Antibacterial activity against glycopeptide susceptible Enterococcus faecium 568 strain. Type of test: functional. In outline: (§2)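 MIC by broth microdilution in Mueller Hinton broth following NCCLS procedures. Compounds dissolved in 10% DMSO in water, then diluted in broth; test range 128 to 0.13 µg/mL, final DMSO 1.28% to 0.0013% accordingly. Repeat determinations usually identical and always within 2-fold. Strain 533 is a clinical isolate; strain 602 is a clinical S. haemoliticus isolate.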

Test [3] deals with Enterococcus faecalis. Kind of test: Antibacterial activity against glycopeptide resistant Enterococcus faecalis 560 strain. Type of test: functional. The method, boiled down: as §1
In test [4] the test system is Enterococcus faecalis. Description: Antibacterial activity against glycopeptide susceptible Enterococcus faecalis 559 strain. In kind it is functional. In outline:
as §2

For test [5], the system named is Staphylococcus aureus. Description: Antibacterial activity against glycopeptide intermediate resistant Staphylococcus aureus 3797 strain. Type of test: functional. The method, boiled down: as §1
Test [6] relates to Staphylococcus aureus. Description: Antibacterial activity against glycopeptide intermediate resistant Staphylococcus aureus 3798 strain. In kind it is functional. In outline:
as §1

In test [7] the test system is Staphylococcus epidermidis. Kind of test: Antibacterial activity against Staphylococcus epidermis 533 strain. In kind it is functional.
Test [8] has as its system Staphylococcus haemolyticus. Description: Antibacterial activity against Staphylococcus haemolyticus 602 strain.

By MIC is commonly meant the least concentration at which growth counts as inhibited.

`CN[C@H](CC(C)C)C(=O)N[C@H]1C(=O)N[C@@H](CC(N)=O)C(=O)N[C@H]2C(=O)N[C@H]3C(=O)N[C@H](C(=O)N[C@H](C(=O)NCc4ccc(-c5ccc(Cl)cc5)cc4)c4cc(O)cc(O)c4-c4cc3ccc4O)[C@H](O[C@H]3C[C@](C)(N)[C@@H](O)[C@H](C)O3)c3ccc(cc3)Oc3cc2cc(c3O[C@@H]2O[C@H](CO)[C@@H](O)[C@H](O)[C@H]2O[C@H]2C[C@](C)(N)[C@@H](O)[C@H](C)O2)Oc2ccc(cc2Cl)[C@H]1O`: the minimal inhibitory concentration (MIC) in the test on Enterococcus faecium [1] came to 4 µg/mL (≈ 2.28 µM); with Enterococcus faecium [2], 1 µg/mL (≈ 0.569 µM); with Enterococcus faecalis [3], 4 µg/mL (≈ 2.28 µM); against Enterococcus faecalis [4], 2 µg/mL (≈ 1.14 µM); against Staphylococcus aureus [5], 4 µg/mL (≈ 2.28 µM); in the test with Staphylococcus aureus [6] it was 4 µg/mL (≈ 2.28 µM). The MIC in test [7] was 2 µg/mL (≈ 1.14 µM); in test [8], 1 µg/mL (≈ 0.569 µM).

Consider `C[C@@H]1O[C@@H](O[C@H]2[C@H](Oc3c4cc5cc3Oc3ccc(cc3Cl)[C@@H](O)[C@@H](N)C(=O)N[C@@H](CC(N)=O)C(=O)N[C@H]5C(=O)N[C@H]3C(=O)N[C@H](C(=O)N[C@H](C(=O)O)c5cc(O)cc(O)c5-c5cc3ccc5O)[C@H](O[C@H]3C[C@](C)(N)[C@@H](O)[C@H](C)O3)c3ccc(cc3)O4)O[C@H](CO)[C@@H](O)[C@@H]2O)C[C@](C)(N)[C@H]1O`, for which the minimal inhibitory concentration (MIC) against Enterococcus faecium [1] was above 128 µg/mL; with Enterococcus faecium [2], 16 µg/mL (≈ 11.2 µM); in the test on Enterococcus faecalis [3], above 128 µg/mL; against Enterococcus faecalis [4], 16 µg/mL (≈ 11.2 µM); against Staphylococcus aureus [5] it was 64 µg/mL (≈ 44.7 µM); in the test with Staphylococcus aureus [6], 64 µg/mL (≈ 44.7 µM). Moreover, the MIC in test [7] and in test [8] was 16 µg/mL (≈ 11.2 µM) each time.

Consider `CCCCCCCCCCNC(=O)[C@H]1NC(=O)[C@H]2NC(=O)[C@H](NC(=O)[C@@H]3NC(=O)[C@H](CC(N)=O)NC(=O)[C@H](N)[C@H](O)c4ccc(c(Cl)c4)Oc4cc3cc(c4O[C@@H]3O[C@H](CO)[C@@H](O)[C@H](O)[C@H]3O[C@H]3C[C@](C)(N)[C@@H](O)[C@H](C)O3)Oc3ccc(cc3)[C@H]2O[C@H]2C[C@](C)(N)[C@@H](O)[C@H](C)O2)c2ccc(O)c(c2)-c2c(O)cc(O)cc21`, for which the MIC is 2 µg/mL (≈ 1.27 µM) against Enterococcus faecium [1]; 2 µg/mL (≈ 1.27 µM) in the test with Enterococcus faecium [2]; 4 µg/mL (≈ 2.55 µM) in the test on Enterococcus faecalis [3]; 2 µg/mL (≈ 1.27 µM) against Enterococcus faecalis [4]; 4 µg/mL (≈ 2.55 µM) against Staphylococcus aureus [5]; 8 µg/mL (≈ 5.1 µM) in the test with Staphylococcus aureus [6]. Besides, the minimum inhibitory concentration (MIC) in test [7] was found to be 0.5 µg/mL (≈ 0.318 µM); in test [8] it was 1 µg/mL (≈ 0.637 µM).

With `CCCCCCCCCCNC(=O)[C@H]1NC(=O)[C@H]2NC(=O)[C@H](NC(=O)[C@@H]3NC(=O)[C@H](CC(N)=O)NC(=O)[C@H](N)[C@H](O)c4ccc(c(Cl)c4)Oc4cc3cc(c4O)Oc3ccc(cc3)[C@H]2O)c2ccc(O)c(c2)-c2c(O)cc(O)cc21`, the MIC was 64 µg/mL (≈ 57.1 µM) against Enterococcus faecium [1]; 64 µg/mL (≈ 57.1 µM) in the test with Enterococcus faecium [2]; above 128 µg/mL against Enterococcus faecalis [3]; 64 µg/mL (≈ 57.1 µM) against Enterococcus faecalis [4]; 32 µg/mL (≈ 28.5 µM) with Staphylococcus aureus [5]; 32 µg/mL (≈ 28.5 µM) in the test with Staphylococcus aureus [6]. In addition, the minimum inhibitory concentration (MIC) in test [7] worked out at 16 µg/mL (≈ 14.3 µM); in test [8], 64 µg/mL (≈ 57.1 µM).

Take `CN[C@H](CC(C)C)C(=O)N[C@H]1C(=O)N[C@@H](CC(N)=O)C(=O)N[C@H]2C(=O)N[C@H]3C(=O)N[C@H](C(=O)N[C@H](C(=O)NCc4ccc(-c5ccc(Cl)cc5)cc4)c4cc(O)cc(O)c4-c4cc3ccc4O)[C@H](O)c3ccc(cc3)Oc3cc2cc(c3O)Oc2ccc(cc2Cl)[C@H]1O`: the minimal inhibitory concentration (MIC) in the test on Enterococcus faecium [1], against Enterococcus faecium [2], in the test on Enterococcus faecalis [3], with Enterococcus faecalis [4], with Staphylococcus aureus [5] and with Staphylococcus aureus [6] was 8 µg/mL (≈ 6.11 µM) each time. Also, the MIC stood at 4 µg/mL (≈ 3.06 µM) in test [7] and 8 µg/mL (≈ 6.11 µM) in test [8].

`CCCCCCCCCCNC(=O)[C@H]1NC(=O)[C@H]2NC(=O)[C@H](NC(=O)[C@@H]3NC(=O)[C@H](CC(N)=O)NC(=O)[C@H](NC(=O)[C@@H](CC(C)C)NC)[C@H](O)c4ccc(c(Cl)c4)Oc4cc3cc(c4O[C@@H]3O[C@H](CO)[C@@H](O)[C@H](O)[C@H]3O[C@H]3C[C@](C)(N)[C@@H](O)[C@H](C)O3)Oc3ccc(cc3)[C@H]2O[C@H]2C[C@](C)(N)[C@@H](O)[C@H](C)O2)c2ccc(O)c(c2)-c2c(O)cc(O)cc21`: the MIC against Enterococcus faecium [1] came out at 2 µg/mL (≈ 1.18 µM); against Enterococcus faecium [2] it was 0.5 µg/mL (≈ 0.295 µM); in the test on Enterococcus faecalis [3], 4 µg/mL (≈ 2.36 µM); with Enterococcus faecalis [4], 1 µg/mL (≈ 0.589 µM); against Staphylococcus aureus [5], 4 µg/mL (≈ 2.36 µM); against Staphylococcus aureus [6], 4 µg/mL (≈ 2.36 µM). Besides, the minimal inhibitory concentration (MIC) in test [7] and in test [8] was 0.13 µg/mL (≈ 0.0766 µM) in each case.

Consider `CN[C@H](CC(C)C)C(=O)N[C@H]1C(=O)N[C@@H](CC(N)=O)C(=O)N[C@H]2C(=O)N[C@H]3C(=O)N[C@H](C(=O)N[C@H](C(=O)O)c4cc(O)cc(O)c4-c4cc3ccc4O)[C@H](O)c3ccc(c(Cl)c3)Oc3cc2cc(c3O[C@@H]2O[C@H](CO)[C@@H](O)[C@H](O)[C@H]2O[C@H]2C[C@](C)(N)[C@H](O)[C@H](C)O2)Oc2ccc(cc2Cl)[C@H]1O` [VANCOMYCIN], for which the minimum inhibitory concentration (MIC) in the test with Enterococcus faecium [1] was above 128 µg/mL; against Enterococcus faecalis [3] it was above 128 µg/mL; with Enterococcus faecalis [4], 1 µg/mL (≈ 0.69 µM); against Staphylococcus aureus [5], 16 µg/mL (≈ 11 µM); against Staphylococcus aureus [6], 8 µg/mL (≈ 5.52 µM).
